ChEMBL document CHEMBL2440113, “Synthesis, radiofluorination, and in vivo evaluation of novel fluorinated and iodinated radiotracers for PET imaging and targeted radionuclide therapy of melanoma” (J Med Chem, 2013)

How the values were obtained:
Mus musculus [1] = assay: Ratio of drug level in tumor to bone in C57BL/6J mouse harboring mouse B16-Bl6 cells at 9 to 12 MBq, iv after 2 hrs by PET analysis; details: in vivo
[2] = Stability of the compound in tumor of C57BL/6J mouse harboring mouse B16-Bl6 cells assessed as unchanged drug level at 18 MBq, iv after 30 mins; format: ADME, organism-based, Neoplasm; details: read-out: Stability
[3] = Stability of the compound in eyes of C57BL/6J mouse harboring mouse B16-Bl6 cells assessed as unchanged drug level at 18 MBq, iv after 1 hr; format: ADME, organism-based, Eye; details: read-out: Stability
In short: (§1)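 Metabolite analysis in six B16Bl6 tumour-bearing mice given 18 MBq iv, killed at 30 min, 1 h or 2 h. Plasma (centrifuged) and bladder urine were injected directly. Pooled tumours, eyes and livers were homogenized in MeOH/NH₄OH 99.8:0.2, centrifuged, filtered and concentrated. Samples ran on radio-HPLC (C18, MeOH/H₂O/NH₄OH gradient) in duplicate; result is % unchanged tracer of total radioactivity.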

[4] = Stability of the compound in tumor of C57BL/6J mouse harboring mouse B16-Bl6 cells assessed as unchanged drug level at 18 MBq, iv after 2 hrs; format: ADME, organism-based, Neoplasm; details: read-out: Stability
In short: as §1

Nucleic Acid = assay: Ratio of drug level in tumor to bone in C57BL/6J mouse harboring mouse B16-Bl6 cells at 9 to 12 MBq, iv after 1 hr by PET analysis; format: ADME, organism-based; details: in vivo
In short: (§2)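 Ex vivo biodistribution. C57BL/6J mice bearing subcutaneous B16Bl6 tumours (3x10⁵ cells, shoulder), day 10 or 14, received [18F]tracer iv (9-12 MBq). They were killed by CO₂ at 1, 2 or 3 h. Tumours and organs were excised, weighed and gamma-counted. Results are decay-corrected % ID/g; ratios are tumour over tissue. n=3-6 per group; mean ± SD.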

Blood = assay: Stability of the compound in blood of C57BL/6J mouse harboring mouse B16-Bl6 cells assessed as unchanged drug level at 18 MBq, iv after 2 hrs; format: ADME, organism-based; details: in vivo
In short: as §1

[5] = Stability of the compound in urine of C57BL/6J mouse harboring mouse B16-Bl6 cells assessed as unchanged drug level at 18 MBq, iv after 1 hr; format: ADME, organism-based; details: read-out: Stability
In short: as §1

[6] = Stability of the compound in eyes of C57BL/6J mouse harboring mouse B16-Bl6 cells assessed as unchanged drug level at 18 MBq, iv after 2 hrs; format: ADME, organism-based, Eye; details: read-out: Stability
In short: as §1

Mus musculus [7] = assay: Biodistribution in eyes of C57BL/6J mouse harboring mouse B16-Bl6 cells at 9 to 12 MBq, iv after 2 hrs by PET analysis; format: ADME, organism-based, Eye; details: in vivo
In short: (§3)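 Ex vivo dissection in B16Bl6-bearing C57BL/6J mice (3x10⁵ cells s.c. right shoulder), done at day 10 or 14 after implantation. The ¹⁸F tracer was given i.v. at 9-12 MBq. Mice were killed by CO₂ at 1, 2 or 3 h. Tumor, organs and tissues were excised, weighed and gamma-counted, then decay-corrected and expressed as %ID/g. n=3-6 per group; mean ± SD.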

Kidney [8] = assay: Biodistribution in kidney of C57BL/6J mouse harboring mouse B16-Bl6 cells at 9 to 12 MBq, iv after 2 hrs by PET analysis; format: ADME, organism-based; details: in vivo
In short: as §3

[9] = Ratio of drug level in tumor to blood in C57BL/6J mouse harboring mouse B16-Bl6 cells at 9 to 12 MBq, iv after 1 hr by PET analysis; format: ADME, organism-based
In short: as §2

[10] = Stability of the compound in liver of C57BL/6J mouse harboring mouse B16-Bl6 cells assessed as unchanged drug level at 18 MBq, iv after 1 hr; format: ADME, organism-based; details: read-out: Stability
In short: as §1

Mus musculus [11] = assay: Biodistribution in small intestine of C57BL/6J mouse harboring mouse B16-Bl6 cells at 9 to 12 MBq, iv after 2 hrs by PET analysis; format: ADME, organism-based; details: in vivo
In short: as §3

Pancreas = assay: Biodistribution in pancreas of C57BL/6J mouse harboring mouse B16-Bl6 cells at 9 to 12 MBq, iv after 2 hrs by PET analysis; format: ADME, organism-based; details: in vivo
In short: as §3

Heart [12] = assay: Biodistribution in heart of C57BL/6J mouse harboring mouse B16-Bl6 cells at 9 to 12 MBq, iv after 3 hrs by PET analysis; format: ADME, organism-based; details: in vivo
In short: as §3

Mus musculus [13] = assay: Biodistribution in colon and feces of C57BL/6J mouse harboring mouse B16-Bl6 cells at 9 to 12 MBq, iv after 2 hrs by PET analysis; format: ADME, organism-based; details: in vivo
In short: as §3

Kidney [14] = assay: Biodistribution in kidney of C57BL/6J mouse harboring mouse B16-Bl6 cells at 9 to 12 MBq, iv after 3 hrs by PET analysis; format: ADME, organism-based; details: in vivo
In short: as §3

Heart [15] = assay: Biodistribution in heart of C57BL/6J mouse harboring mouse B16-Bl6 cells at 9 to 12 MBq, iv after 2 hrs by PET analysis; format: ADME, organism-based; details: in vivo
In short: as §3

Kidney [16] = assay: Biodistribution in kidney of C57BL/6J mouse harboring mouse B16-Bl6 cells at 9 to 12 MBq, iv after 1 hr by PET analysis; format: ADME, organism-based; details: in vivo
In short: as §3

Liver = assay: Stability of the compound in liver of C57BL/6J mouse harboring mouse B16-Bl6 cells assessed as unchanged drug level at 18 MBq, iv after 2 hrs; format: ADME, organism-based; details: in vivo
In short: as §1

Bone = assay: Biodistribution in bones of C57BL/6J mouse harboring mouse B16-Bl6 cells at 9 to 12 MBq, iv after 1 hr by PET analysis; format: ADME, organism-based, Bone element; details: in vivo
In short: as §3

[17] = Stability of the compound in urine of C57BL/6J mouse harboring mouse B16-Bl6 cells assessed as unchanged drug level at 18 MBq, iv after 2 hrs; format: ADME, organism-based; details: in vivo
In short: as §1

| Ratio (Mus musculus [1]) | Ratio (Nucleic Acid) | Drug uptake (Mus musculus [7]) [% ID/g] | Drug uptake (Kidney [8]) [% ID/g] | Kp at 1 h [9] | Drug uptake (Mus musculus [11]) [% ID/g] | Drug uptake (Pancreas) [% ID/g] | Drug uptake (Heart [12]) [% ID/g] | Drug uptake (Mus musculus [13]) [% ID/g] | Drug uptake (Kidney [14]) [% ID/g] | Drug uptake (Heart [15]) [% ID/g] | Drug uptake (Kidney [16]) [% ID/g] | Drug uptake (Bone) [% ID/g] | Structure (SMILES) | also measured |
| --- | --- | --- | --- | --- | --- | --- | --- | --- | --- | --- | --- | --- | --- | --- |
| 7.13 | 10.11 | 18.17 | 2.18 | 10.2 | 4.28 | 1.33 | 2.32 | 6.05 | 2.19 | 2.14 | 3.46 | 1.4 | CCN(CCNC(=O)c1cnc2cc(I)ccc2n1)CCOCCOCCOCC[18F] | remaining at 0.5 h [2]: > 99%; remaining at 1 h [3]: > 99%; remaining at 2 h [4]: > 99%; Stability (Blood): Unstable; remaining at 1 h [5]: 0.1%; remaining at 2 h [6]: > 99%; remaining at 1 h [10]: 8%; Stability (Liver): Unstable; Stability [17]: Unstable |
| 2.75 | 5.35 | 12.1 | 3.52 | 8.29 | 19.51 | 1.56 | 3 | 8.14 | 2.6 | 1.7 | 3.6 | 1.82 | CCN(CCNC(=O)c1cnc2cc(I)ccc2n1)CCOCCOCCOCCOCCOCCOCCOCC[18F] |  |
